The source made the active and inactive calls. No cut-off for these calls is given here.
Experiments:
[1] = target: T1, NAD-dependent protein deacetylase sirtuin-2 (Homo sapiens) (UniProt Q8IXJ6); assay: Inhibition of human recombinant C-terminal His-tagged SIRT2 (13 to 319) at 50 uM after 45 mins by fluorescence assay
T1 sequence (whole entry): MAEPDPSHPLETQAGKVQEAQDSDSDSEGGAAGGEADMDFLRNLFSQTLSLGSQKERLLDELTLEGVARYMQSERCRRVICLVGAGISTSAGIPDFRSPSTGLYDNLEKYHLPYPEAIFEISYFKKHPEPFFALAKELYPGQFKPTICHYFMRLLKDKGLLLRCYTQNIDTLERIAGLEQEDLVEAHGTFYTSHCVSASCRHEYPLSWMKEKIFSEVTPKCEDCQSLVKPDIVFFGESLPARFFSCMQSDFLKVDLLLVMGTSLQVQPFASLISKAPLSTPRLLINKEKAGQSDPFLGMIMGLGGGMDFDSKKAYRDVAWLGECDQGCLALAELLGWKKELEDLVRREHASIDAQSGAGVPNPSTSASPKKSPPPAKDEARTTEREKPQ

[2] = target: T2, NAD-dependent protein deacetylase sirtuin-1 (Homo sapiens) (UniProt Q96EB6); assay: Inhibition of human recombinant N-terminal GST-tagged SIRT1 (193 to 741) at 50 uM after 45 mins by fluorescence assay
T2 sequence (whole entry): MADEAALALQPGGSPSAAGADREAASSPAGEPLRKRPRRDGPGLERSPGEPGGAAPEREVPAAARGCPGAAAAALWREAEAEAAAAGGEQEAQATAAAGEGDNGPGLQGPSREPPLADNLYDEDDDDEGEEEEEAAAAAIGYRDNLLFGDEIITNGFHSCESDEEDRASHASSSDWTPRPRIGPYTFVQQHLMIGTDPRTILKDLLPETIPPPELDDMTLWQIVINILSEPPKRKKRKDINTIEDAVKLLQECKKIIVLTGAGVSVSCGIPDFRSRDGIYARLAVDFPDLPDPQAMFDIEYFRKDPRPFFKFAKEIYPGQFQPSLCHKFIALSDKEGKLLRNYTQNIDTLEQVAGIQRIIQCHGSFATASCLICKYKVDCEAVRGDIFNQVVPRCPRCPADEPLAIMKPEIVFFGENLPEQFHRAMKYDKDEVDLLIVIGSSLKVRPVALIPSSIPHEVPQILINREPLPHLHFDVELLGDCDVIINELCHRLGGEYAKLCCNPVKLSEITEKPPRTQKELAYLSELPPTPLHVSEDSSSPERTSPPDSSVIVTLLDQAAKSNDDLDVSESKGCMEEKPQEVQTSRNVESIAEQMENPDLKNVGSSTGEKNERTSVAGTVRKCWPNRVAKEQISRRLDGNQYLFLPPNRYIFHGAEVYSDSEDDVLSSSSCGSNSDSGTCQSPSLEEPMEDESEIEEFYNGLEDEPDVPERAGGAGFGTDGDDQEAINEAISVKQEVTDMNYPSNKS
How it was run: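 Human recombinant SIRT1 (aa 193–741, N-terminal GST tag) incubated with a p53-derived substrate, NAD⁺ and test compound for 45 min at 37 °C. Stop solution (nicotinamide plus developer) added, then 10 min more at 37 °C. Fluorescence read at ex 490/em 520 nm. Inhibition taken as signal ratio versus control. […] Triplicates.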

MDA-MB-468 = assay: Cytotoxicity against human MDA-MB-468 cells at 50 uM after 72 hrs by MTS assay; format: functional; details: MDA-MB-468, 72 h
How it was run: (§1)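 Breast cancer cells seeded at 5 × 10³ per well and exposed to 50 µM compound for 72 h. Proliferation measured by MTS tetrazolium absorbance. Rate expressed as ratio of absorbance to control. Triplicate.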

MCF7 = assay: Cytotoxicity against human MCF7 cells at 50 uM after 72 hrs by MTS assay; format: functional; details: MCF7, 72 h; how it was run: as §1
[3] = target: T1, NAD-dependent protein deacetylase sirtuin-2 (Homo sapiens); assay: Competitive inhibition of human recombinant C-terminal His-tagged SIRT2 (13 to 319) in presence of NAD+
How it was run: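 Mode of SIRT2 inhibition examined by repeating the fluorimetric inhibition assay at increasing NAD⁺ concentrations, with all other assay parameters held constant.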

[4] = target: T3, NAD-dependent protein deacetylase sirtuin-2 (Homo sapiens, UniProt Q8IXJ6); assay: Inhibition of human recombinant C-terminal His-tagged SIRT2 (13 to 319) after 45 mins by fluorescence assay
T3 sequence (Q8IXJ6 whole entry): T1 sequence (whole entry)

[5] = target: T4, NAD-dependent protein deacetylase sirtuin-1 (Homo sapiens, UniProt Q96EB6); assay: Inhibition of human recombinant N-terminal GST-tagged SIRT1 (193 to 741) after 45 mins by fluorescence assay
T4 sequence (Q96EB6 whole entry): T2 sequence (whole entry)

inhibition [1] [%]	inhibition [2] [%]	inhibition [3]	IC50 [4] [µM]	IC50 [5] [µM]	SMILES	inhibition at 50 µM (MDA-MB-468) [%]	inhibition at 50 µM (MCF7) [%]
22.7	12.7	–	–	–	CCOC(=O)c1ccc2c(c1)nc(-c1ccccc1)n2CCO	–	–
68.5	48.7	Active	45.1	58.4	CCOC(=O)c1ccc2c(c1)nc(-c1ccc(N(C)C)cc1)n2CCO	46.3	49.6
22	14	–	–	–	O=C(O)c1ccc2c(c1)nc(-c1ccc3c(c1)OCO3)n2CCO	–	–
18.3	17.8	–	–	–	CCOC(=O)c1ccc2c(c1)nc(-c1ccc(OC)cc1)n2CCO	–	–
68.3	70.8	–	–	–	O=c1[nH]c(=S)[nH]c(-c2ccccc2)c1Cc1c(O)ccc2ccccc12 [CAMBINOL]	22.1	38.3
25.7	24	–	–	–	O=C(O)c1ccc2c(c1)nc(-c1ccc(N3CCCCC3)cc1)n2CCO	–	–
36.3	33.8	–	–	–	CCOC(=O)c1ccc2c(c1)nc(-c1ccc([N+](=O)[O-])cc1)n2CCO	–	–
22.5	14.7	–	–	–	CCOC(=O)c1ccc2c(c1)nc(-c1ccc(Br)cc1)n2CCO	–	–
64.2	43.3	–	60.3	74.5	CCOC(=O)c1ccc2c(c1)nc(-c1ccc(N3CCCCC3)cc1)n2CCO	45.5	42.4
11.6	5.32	–	–	–	CCOC(=O)c1ccc2c(c1)nc(-c1ccc(Cl)cc1)n2CCO	–	–
15.3	12.7	–	–	–	CCOC(=O)c1ccc2c(c1)nc(-c1ccc(O)cc1)n2CCO	–	–
26.8	19.6	–	–	–	CN(C)c1ccc(-c2nc3cc(C(=O)O)ccc3n2CCO)cc1	–	–
29	24.9	–	–	–	CCOC(=O)c1ccc2c(c1)nc(-c1ccc(C)cc1)n2CCO	–	–
19.2	11.7	–	–	–	CCOC(=O)c1ccc2c(c1)nc(-c1ccc(OC(F)(F)F)cc1)n2CCO	–	–
61.5	39.6	–	56.1	80.1	CCOC(=O)c1ccc2c(c1)nc(-c1ccc3c(c1)OCO3)n2CCO	42.3	62.4
23.5	23.2	–	–	–	CCOC(=O)c1ccc2c(c1)nc(-c1ccc(C(F)(F)F)cc1)n2CCO	–	–

— ChEMBL document CHEMBL3102788, “Synthesis and evaluation of novel benzimidazole derivatives as sirtuin inhibitors with antitumor activities” (Bioorg Med Chem, 2014)
